Screens from PubChem.
The list is not random: actives were taken first. Their share in the collection is about 3.5%.
MrgX1 antag = human MrgX1 receptor antagonism, primary screen; 310,000 compounds, 1.3% hits; Q96LB2; MRGX1-HEK293 calcium flux, Fluo-4, BAM8-22 antagonism; active compounds read low; B-score at 10 µM;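 active means calcium-response B-score plate-corrected more than 3 library SD below zero, starting fluorescence within 5 deviations, no agonist response on first addition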;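 further: peak minus trough fluorescence over baseline after final BAM8-22 challenge near maximal dose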
Target sequence (Q96LB2 whole entry, looked up): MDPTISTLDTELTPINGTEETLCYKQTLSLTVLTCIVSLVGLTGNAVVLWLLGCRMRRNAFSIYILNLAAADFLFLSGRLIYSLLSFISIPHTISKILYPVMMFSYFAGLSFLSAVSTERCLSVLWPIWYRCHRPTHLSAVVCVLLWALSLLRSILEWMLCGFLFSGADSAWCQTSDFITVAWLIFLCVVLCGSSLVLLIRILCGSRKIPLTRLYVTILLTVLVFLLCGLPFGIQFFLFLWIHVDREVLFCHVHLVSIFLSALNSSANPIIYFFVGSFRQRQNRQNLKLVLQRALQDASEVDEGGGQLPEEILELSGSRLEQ
MrgX1 PAM = human MrgX1 positive allosteric modulation, primary screen. MrgX1-HEK293, Fluo-4 calcium flux, FDSS; active compounds read high. B-score at 10 µM. 310,000 compounds, 0.63% hits;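 active means plate-corrected calcium response at least 3 library SD above typical, normal starting fluorescence, not activating the receptor alone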;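 further: compound read alongside a low EC10 to EC30 dose of BAM8-22 agonist; peak minus trough fluorescence over baseline measured at the second addition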
RGS4 inh = inhibitors of human RGS4 | HEK293 M3R/RGS4 inducible, Fluo-4 calcium flux; active compounds read high; triggered by carbachol at its EC20 | B-score at 10 µM | 310,000 compounds, 0.45% hits | AID 463165;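 active means B-score, a plate-corrected calcium signal, over three deviations above library mean, with baseline fluorescence within five deviations of library mean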;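 further: RGS4 expression induced by doxycycline in cells with stable M3 receptor; B-score is computed from the integrated fluorescence ratio over baseline after carbachol; higher B-score means a larger calcium signal and so more RGS4 inhibition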
Target sequence (P49798 whole entry, looked up): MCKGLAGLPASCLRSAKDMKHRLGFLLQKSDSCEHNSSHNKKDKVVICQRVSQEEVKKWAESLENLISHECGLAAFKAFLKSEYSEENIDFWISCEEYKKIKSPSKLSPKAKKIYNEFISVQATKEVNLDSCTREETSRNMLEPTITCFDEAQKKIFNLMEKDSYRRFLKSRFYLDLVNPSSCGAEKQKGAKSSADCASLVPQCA
MrgX1 agonist = human MrgX1 receptor agonism, primary screen. B-score at 10 µM. MrgX1-HEK293 cells, Fluo-4 calcium fluorescence, agonist mode; active compounds read high. 310,000 compounds, 0.44% hits. AID 588627;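 active means calcium response B-score plate-corrected fluorescence ratio at least 3 library SD, with starting fluorescence B-score inside 5 SD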
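Material – MrgX1-expressing HEK293 cells · Input – 15,000 cells seeded per well · Dosing – compound as first of three additions · Times – overnight seeding, then 1 h dark dye loading · Measured by – kinetic Fluo-4 NW fluorescence of intracellular calcium · Read-out – B-scored fluorescence response ratio · Benchmarks – positive and negative control wells on each plate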
RGS4 act = RGS4 potentiation or activation. HEK293 M3R/inducible RGS4, carbachol calcium flux Fluo4; active compounds read low. B-score at 10 µM. 310,000 compounds, 0.92% hits. AID 463111;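 active means B-score of the integrated calcium signal more than 4 SD below the library mean, with starting fluorescence not abnormally high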;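 further: negative B-score means reduced calcium response which marks RGS4 activation or potentiation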
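Material: M3R-expressing HEK293 line, RGS4 induced by doxycycline | Schedule: Overnight RGS4 induction, 30 min dye load 37 °C, 20 min compound RT | Measured by: Fluo4 fluorescence kinetic imaging of calcium | Read-out: Integrated calcium ratio converted to B score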
MrgX1 allo conf = human MrgX1 positive allosteric modulation, re-confirmation; shares compounds with MrgX1 PAM; MrgX1-HEK293, Fluo-4 calcium fluorescence, FDSS; activation (ratio percentage), % at 10 µM; 1,200 compounds, 13% hits; AID 602413;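 active means ratio at least 3 SD above the weak peptide control, stable starting fluorescence, no direct agonism earlier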;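 further: compound followed by low BAM8-22 agonist challenge near EC20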
MrgX1 ant reconf = confirmation of human MrgX1 receptor antagonists. remaining BAM8-22 calcium response % of control (active compounds read low), % at 10 µM. shares compounds with MrgX1 antag. 2,300 compounds, 19% hits. MrgX1-HEK293, BAM8-22 calcium flux, Fluo-4; active compounds read low;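 active means remaining agonist calcium response no higher than 100% minus 3 SD of agonist-only control wells, with starting fluorescence near control levels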;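 further: agonist BAM8-22 given at a near maximal EC90 to ECmax level; peak minus minimum fluorescence divided by baseline after agonist addition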
HEK293 Ca flux = activity in parental HEK293 cells lacking MrgX1 | shares compounds with MrgX1 antag | Fluo-4 calcium fluorescence, FDSS | fluorescence ratio F(max-min)/F0 at 10 µM | 4,000 compounds, 2% hits;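 active means duplicate-averaged calcium fluorescence ratio at least three times the standard deviation of buffer wells, a nonspecific response in parental cells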
HEK293 Ca counter = counter-screen for MrgX1 allosteric activators: effect in parental HEK293 cells; shares compounds with MrgX1 antag; 4,000 compounds, 0.4% hits; AID 624114; fluorescence ratio F(max-min)/F0 at 10 µM; parental HEK293 calcium flux, Fluo-4 fluorescence ratio; active compounds read high;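 active means calcium fluorescence ratio, averaged over duplicates, at least 3 SD of the buffer-well ratio, meaning a nonspecific response in receptor-free cells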;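 further: untransfected parental HEK293 lacking MrgX1 used as counterscreen for MrgX1 allosteric activators; fluorescence change taken during the second addition on a kinetic imager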
HEK293 Ca cntr2 = counter-screen for MrgX1 activators: effect in parental HEK293 cells; fluorescence ratio F(max-min)/F0 at 10 µM; shares compounds with MrgX1 antag; AID 624115; Fluo-4 calcium fluorescence (FDSS); active compounds read high; 4,000 compounds, 8.7% hits;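 active means calcium fluorescence ratio at least three times the spread of buffer wells, meaning a non-specific response in parental cells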
Numbers without * were called inactive; i = inactive; / = no result shown.

SMILES | MrgX1 antag | MrgX1 PAM | RGS4 inh | MrgX1 agonist | RGS4 act | MrgX1 allo conf | HEK293 Ca flux | HEK293 Ca counter | HEK293 Ca cntr2 | others
Cc1ccc(NC(=O)CNc2cccc(C)c2C)c(C)c1 | i | 16* | i | i | i | 9.1%* | i | i | i
C=CCSc1nc(O)c(C2OC(=O)c3c2ccc(OC)c3OC)c(=O)n1-c1ccccc1 (stereo not given) | i | 31* | i | i | i | i | i | i | i
Cc1ccc(S(=O)(=O)Oc2ccc(/C=C3\C(=N)N4N=C(S(C)(=O)=O)SC4=NC3=O)cc2)cc1 | i | i | i | i | i | / | / | / | /
CCCC(NC(=S)NCC1CCCO1)C12CC3CC(CC(C3)C1)C2 (stereo not given) | i | i | i | i | i | / | / | / | /
CC1Cc2ccccc2N1C(=S)NC(=O)c1cccc(Br)c1 (stereo not given) | i | 10* | i | i | i | i | i | i | i
O=C(CCc1nnc(Cc2c[nH]c3ccccc23)o1)NC1CCCC1 | i | 16* | i | i | i | i | i | i | i
COc1ccc(-c2csc(NC(=O)CS(=O)(=O)c3ccccc3)n2)cc1 | i | 12* | i | i | i | 6.8%* | i | i | i
O=C(Nc1ccccc1)Nc1ccc(Cl)c(S(=O)(=O)N2CCOCC2)c1 | -8.1* | 7.7* | i | i | i | i | i | i | i | MrgX1 ant reconf=i
O=C(C[n+]1cc(-c2ccccc2)n2c1CCC2)N1c2ccccc2Sc2ccccc21 | i | i | i | i | i | / | / | / | /
O=C(Nc1ccccc1)N(Cc1ccc(Cl)cc1)CC(O)C(F)(F)F (stereo not given) | i | 6.5* | i | i | i | i | i | i | i
O=C(CSc1nc2ccccc2c(=O)n1-c1ccc(OC(F)F)cc1)NCc1cccs1 | i | i | i | i | i | / | / | / | /
CCOC(=O)Cc1csc(NC(=O)c2cccs2)n1 | i | i | i | i | i | / | / | / | /
O=S(=O)(c1ccccc1)C1(C2CC(c3ccccc3)=NO2)CC(O)C1 (stereo not given) | i | i | i | i | i | / | / | / | /
C=CCNC(=S)/N=c1/ccccn1CC | i | i | i | i | i | / | / | / | /
COc1cc(OC)cc(C(=O)NCC(=O)Nc2ccc(OC)c(Cl)c2)c1 | i | i | i | i | i | / | / | / | /
O=C(Cn1cnc2ccccc2c1=O)NCCC(=O)Nc1ccccc1C(F)(F)F | i | i | i | i | i | / | / | / | /
CC1=CSC2=NC(=O)/C(=C\c3cccn3-c3ccc([N+](=O)[O-])cc3)C(=N)N12 | i | 26* | i | i | i | 24%* | i | i | i
CCN(CC)CCn1c(SCC(=O)Nc2cccc(OC)c2)nc2c(sc3ccccc32)c1=O | i | i | i | i | i | / | / | / | /
CCn1c2ccccc2c2cc(NC(=O)c3coc(=O)c(Br)c3)ccc21 | i | i | i | i | i | / | / | / | /
O=C(c1ccccc1O)N1N=C(c2ccccc2)CC1(O)C(F)(F)F (stereo not given) | i | i | i | i | i | / | / | / | /
COCCNC(=S)N(CCc1c(C)[nH]c2ccc(F)cc12)Cc1ccco1 | i | i | i | i | i | / | / | / | /
Cc1ccc(Oc2ccc(Cl)cc2N)cc1 | i | 6.8* | i | i | i | i | i | i | i
COc1ccc(NC(C)(C)c2nnnn2-c2c(C)cccc2C)cc1 | i | 6.6* | i | i | i | i | i | i | i
Cc1cc(NC(=O)CSc2nnc(-c3ccco3)n2Cc2ccco2)no1 | i | i | i | i | i | / | / | / | /
Cc1ccc2c(c1)N(C(=O)CCC(=O)NCCCN1CC(C)CC(C)C1)CCO2 (stereo not given) | i | i | i | i | i | / | / | / | /
SMILES | MrgX1 antag | MrgX1 PAM | RGS4 inh | MrgX1 agonist | RGS4 act | MrgX1 allo conf | HEK293 Ca flux | HEK293 Ca counter | HEK293 Ca cntr2 | others
O=C(Nc1ccc(Cl)c(Cl)c1)c1ccccc1 | i | 8* | / | i | / | i | i | i | i
CN(C)CCCNc1ncnc2oc(-c3ccccc3)c(-c3ccccc3)c12 | i | i | i | i | i | / | / | / | /
COc1ccccc1-n1cc(-c2ccccc2)c2c(=S)nc[nH]c21 | i | 16* | i | i | i | i | i | i | i
CCC(C)(C)NC(=O)C(c1ccccc1Cl)N(Cc1cccnc1)C(=O)CCC(=O)Nc1cc(C)on1 (stereo not given) | i | i | i | i | i | / | / | / | /
CC1CC(=O)C2=C(C1)Nc1ncnn1C2c1ccccc1 (stereo not given) | i | i | i | i | i | / | / | / | /
CCCc1ccc(OCC(=O)Nc2cc(S(=O)(=O)CC)ccc2O)cc1 | i | 24* | i | i | i | i | i | i | i
NNc1nc(-c2ccccc2Cl)nc2sc3c(c12)CCCC3 | i | 32* | i | i | i | i | i | i | i
CCOc1cccc(C(=O)NNC(=O)C2C3C=CC(C3)C2C(=O)O)c1 (stereo not given) | i | i | i | i | i | / | / | / | /
COc1ccc(-c2noc(CN3CCN(C(=O)c4cccs4)CC3)n2)c(OC)c1OC | i | i | i | i | i | / | / | / | /
CCc1c(C)nc2cc(-c3ccc(OC)c(OC)c3)nn2c1N1CCCC1 | i | 17* | i | i | i | i | i | i | i
CCCn1c(=O)c(C(=O)Nc2cccc(C)c2)c(O)c2ccccc21 | i | 7.2* | i | i | i | i | i | i | i
CCOc1ccc(C(=O)NCc2ccco2)cc1Cl | i | i | i | i | i | / | / | / | /
C/C(CC(=O)NC1CCCC1)=N\NC(=O)c1ccc([N+](=O)[O-])c(Cl)c1 | i | i | / | i | / | / | / | / | /
